Where two headings read alike, the source gives them in different places. One block for each compound: values may come before it.
Assays:
[1] = type: in vivo, human; conditions: for Tmax: healthy female subjects, median (range); for bioavailability: oral
Outline: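 Healthy female volunteers fasted about 10 h, then took a 100 mg oral tablet. A 13C-labeled microdose (15 µg/ml target, PEG-400 solution diluted in saline, filtered) was infused i.v. 4 h later. Plasma was sampled predose and 1–72 h post-oral, and 5–30 min post-i.v. Concentrations were measured by LC-MS/MS against a 0.0300–15.0 ng/ml calibration (1/x² weighting). Noncompartmental analysis used the actual i.v. dose, assayed from the unflushed infusion line.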

[2] = Stability and adsorption of the venetoclax microdose solution; type: physicochemical; conditions: during formulation and process development
[3] = cited from earlier work
CYP3A4 enzyme = conditions: cited from earlier work
[4] = 100 mg venetoclax oral tablet, fasting, N = 12, mean (%CV)
[5] = female, human, plasma, po, 100 mg
[6] = 100 µg 13C-venetoclax solution for IV infusion, N = 11, mean (%CV)
[7] = 100 µg 13C-venetoclax solution for IV infusion, actual dose, N = 11, mean (%CV)

AUCinf/dose [1, 4]: 19.3 (45%) (ng·h/ml)/mg
Cmax/dose [1, 4]: 1.49 (47%) (ng/ml)/mg
Tmax ([1]; 100 mg venetoclax oral tablet, fasting, N = 12): 4.2 (4.0–6.0) h
half-life ([1]; female, human, plasma, iv, 100 µg, t 1/2, 100 µg 13C-venetoclax solution for IV infusion, N = 11, harmonic mean (pseudo %CV)): ~14 h
bioavailability ([1]; female, human, plasma, 100 mg): 5.4%
AUC(0-inf) [1, 5]: 1930 ng·h/mL
AUC(0-t) [1, 5]: 1850 ng·h/mL
Cmax [1, 5]: 149 ng/mL
Tmax ([1]; female, human, plasma, po, 100 mg, Tmax, 100 mg venetoclax oral tablet, fasting, N = 12): ~4 h
half-life ([1]; female, human, plasma, po, 100 mg, t 1/2, 100 mg venetoclax oral tablet, fasting, N = 12, harmonic mean (pseudo %CV)): ~14 h
fraction metabolized by the liver in a single pass ([1]; from hepatic extraction ratio): 6%
bioavailability ([1]; human, plasma): 18 to 28%
adsorptive losses on the infusion line [2]: 1 to 2 µg/mL
Compound: CC1(C)CCC(CN2CCN(c3ccc(C(=O)NS(=O)(=O)c4ccc(NCC5CCOCC5)c([N+](=O)[O-])c4)c(Oc4cnc5[nH]ccc5c4)c3)CC2)=C(c2ccc(Cl)cc2)C1 [venetoclax]
pharmacokinetic linearity [3]: linear between 150 and 800 mg dose
terminal half-life [3]: 16 h
time to reach Cmax after dosing [3]: 6 to 8 h
metabolism (CYP3A4 enzyme): predominantly metabolized by the CYP3A4 enzyme

t 1/2 ([1]; 100 µg 13C-venetoclax solution for IV infusion, N = 11, harmonic mean (pseudo %CV)): 14.4 (5.5) h
AUCinf [1, 6]: 0.036 (39%) µg·h/ml
AUCt [1, 6]: 0.034 (37%) µg·h/ml
Cmax [1, 6]: 0.019 (19%) µg/ml
AUCinf/dose [1, 7]: 324 (37%) (ng·h/ml)/mg
AUCt/dose [1, 7]: 310 (36%) (ng·h/ml)/mg
Cmax/dose [1, 7]: 176 (16%) (ng/ml)/mg
Compound: [^13C7]‐venetoclax [^13C‐venetoclax]
